In ChEMBL document CHEMBL4422642, “Antiproliferative and Antimigratory Effects of a Novel YAP-TEAD Interaction Inhibitor Identified Using in Silico Molecular Docking” (J Med Chem, 2019):
The source made the active and inactive calls. The rule behind the calls is not given here.

What was measured:
[1] = Inhibition of TEAD (unknown origin) expressed in human HeLa cells after 6 hrs by nanoluciferase reporter gene assay; format: cell-based
How it was run: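 HeLa cells stably transduced with a lentiviral 8×TEAD-element secreted nanoluciferase reporter were seeded at 2 × 10^4 cells/well and grown 48 h. They were washed and treated with compound for 2 h, washed again and re-treated for 4 h. Secreted nanoluciferase in the conditioned medium was assayed with NanoGlo; n = 3.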

[2] = target: T1, Transcriptional enhancer factor TEF-4 (Homo sapiens, UniProt Q15562); experiment: Inhibition of Gal4-fused TEAD2 (unknown origin) interaction with YAP expressed in human HeLa cells assessed as basal transcriptional activity level after 6 hrs by nanoluciferase reporter gene assay; format: cell-based
[3] = target: Transcriptional enhancer factor TEF-5 (Homo sapiens, UniProt Q99594); experiment: Inhibition of Gal4-fused TEAD3 (unknown origin) interaction with YAP expressed in human HeLa cells assessed as basal transcriptional activity level after 6 hrs by nanoluciferase reporter gene assay; format: cell-based
VSMC [4] = experiment: Antimigratory activity in rat VSMC incubated for overnight followed by media replacement and measured every hour for 24 hrs by phase contrast microscopic analysis; format: functional, cell-based
How it was run: (§1)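 IncuCyte real-time scratch wound assay. Cells were seeded in 96-well plates and grown 36 h, then pretreated overnight with compound. Wells were scratched and the medium was replaced with compound-containing medium. Phase-contrast images of the wound were taken hourly for 24 h and relative wound confluence was calculated; n = 4.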

Rattus norvegicus [5] = species on record: Rattus norvegicus; experiment: Inhibition of TEAD in rat VSMC assessed as reduction in MAYDM m-RNA expression at 60 uM by RT-qPCR analysis
How it was run: (§2)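 Rat aortic VSMCs (male Sprague-Dawley, 10% FCS/DMEM) were treated with 60 μM compound for 6 h; n = 3. Total RNA was reverse-transcribed with random primers and quantified by SYBR Green qPCR. Data were normalized to nonstimulated controls.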

VSMC [6] = experiment: Inhibition of TBP m-RNA expression in rat VSMC at 60 uM by RT-qPCR analysis; format: functional, cell-based; how it was run: as §2
Rattus norvegicus [7] = species on record: Rattus norvegicus; experiment: (§3) Inhibition of TEAD (unknown origin) expressed in rat VSMC after 6 hrs by nanoluciferase reporter gene assay
How it was run: (§4)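 Rat aortic VSMCs stably transduced with the 8×TEAD secreted nanoluciferase reporter were treated with compound over a concentration range for 6 h. Conditioned medium was assayed for nanoluciferase activity.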

[8] = as §3; how it was run: as §4
HeLa [9] = experiment: Inhibition of Gal4 expression in human HeLa cells assessed as basal transcriptional activity level at 100 uM after 6 hrs by nanoluciferase reporter gene assay; format: functional, cell-based
Rattus norvegicus [10] = species on record: Rattus norvegicus; experiment: Inhibition of TEAD in rat VSMC assessed as reduction in CTGF m-RNA expression at 60 uM by RT-qPCR analysis; how it was run: as §2
HeLa [11] = experiment: Cytotoxicity against human HeLa cells assessed as reduction in cell viability by measuring ethidium homodimer-1 uptake at 20 uM preincubated for 10 mins followed by ethidium homodimer-1 addition measured after 10 mins by fluorescence assay; format: cell-based
How it was run: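 Live/dead cell viability assay in HeLa cells. Maximum death was set by treating cells 10 min with 0.1% Triton-X, then 10 min with 0.4 μM ethidium homodimer-1. Fluorescence was read on a plate reader.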

HeLa [12] = experiment: Inhibition of TNT1 m-RNA expression in human HeLa cells incubated for 2 hrs followed by compound wash out and re-treatment for 4 hrs by NanoGlo assay; format: functional, cell-based
HeLa [13] = experiment: Antimigratory activity in human HeLa cells at 40 to 80 uM incubated for overnight followed by media replacement and measured every hour for 24 hrs by phase contrast microscopic analysis; format: functional, cell-based; how it was run: as §1
[14] = target: T1, Transcriptional enhancer factor TEF-4; experiment: Inhibition of Gal4-fused TEAD2 (unknown origin) interaction with YAP expressed in human HeLa cells assessed as basal transcriptional activity level up to 100 uM after 6 hrs by nanoluciferase reporter gene assay; format: cell-based
VSMC [15] = experiment: Inhibition of GAPDH m-RNA expression in rat VSMC at 60 uM by RT-qPCR analysis; format: functional, cell-based; how it was run: as §2
[16] = target: Transcriptional enhancer factor TEF-1 (Homo sapiens, UniProt P28347); experiment: Inhibition of Gal4-fused TEAD1 (unknown origin) interaction with YAP expressed in human HeLa cells assessed as basal transcriptional activity level up to 100 uM after 6 hrs by nanoluciferase reporter gene assay; format: cell-based
Sequence of Transcriptional enhancer factor TEF-1 (P28347 whole entry, the tested form may be a part): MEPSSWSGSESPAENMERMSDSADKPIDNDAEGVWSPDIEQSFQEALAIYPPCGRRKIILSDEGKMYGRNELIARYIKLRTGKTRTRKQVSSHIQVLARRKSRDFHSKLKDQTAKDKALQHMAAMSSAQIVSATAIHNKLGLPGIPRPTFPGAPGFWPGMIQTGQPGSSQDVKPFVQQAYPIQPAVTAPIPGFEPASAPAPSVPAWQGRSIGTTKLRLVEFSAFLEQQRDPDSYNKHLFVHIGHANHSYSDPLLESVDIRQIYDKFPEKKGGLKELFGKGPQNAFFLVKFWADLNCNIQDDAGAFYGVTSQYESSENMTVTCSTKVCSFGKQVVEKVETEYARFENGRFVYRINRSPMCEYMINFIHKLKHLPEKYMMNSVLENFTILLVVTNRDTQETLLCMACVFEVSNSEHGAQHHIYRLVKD

T1 sequence (Q15562 whole entry, the tested form may be a part): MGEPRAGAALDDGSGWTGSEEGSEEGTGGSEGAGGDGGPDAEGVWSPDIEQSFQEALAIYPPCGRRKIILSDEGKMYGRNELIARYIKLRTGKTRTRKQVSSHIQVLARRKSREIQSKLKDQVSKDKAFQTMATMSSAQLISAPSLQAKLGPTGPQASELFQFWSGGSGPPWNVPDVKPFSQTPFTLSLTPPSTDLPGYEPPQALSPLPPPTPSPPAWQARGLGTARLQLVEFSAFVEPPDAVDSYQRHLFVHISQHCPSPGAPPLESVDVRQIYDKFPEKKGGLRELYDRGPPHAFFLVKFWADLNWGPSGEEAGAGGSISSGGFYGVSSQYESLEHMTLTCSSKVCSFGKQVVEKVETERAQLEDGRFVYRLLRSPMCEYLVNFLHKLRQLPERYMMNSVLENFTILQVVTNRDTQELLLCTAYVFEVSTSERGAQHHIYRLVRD
Sequence of Transcriptional enhancer factor TEF-5 (Q99594 whole entry, the tested form may be a part): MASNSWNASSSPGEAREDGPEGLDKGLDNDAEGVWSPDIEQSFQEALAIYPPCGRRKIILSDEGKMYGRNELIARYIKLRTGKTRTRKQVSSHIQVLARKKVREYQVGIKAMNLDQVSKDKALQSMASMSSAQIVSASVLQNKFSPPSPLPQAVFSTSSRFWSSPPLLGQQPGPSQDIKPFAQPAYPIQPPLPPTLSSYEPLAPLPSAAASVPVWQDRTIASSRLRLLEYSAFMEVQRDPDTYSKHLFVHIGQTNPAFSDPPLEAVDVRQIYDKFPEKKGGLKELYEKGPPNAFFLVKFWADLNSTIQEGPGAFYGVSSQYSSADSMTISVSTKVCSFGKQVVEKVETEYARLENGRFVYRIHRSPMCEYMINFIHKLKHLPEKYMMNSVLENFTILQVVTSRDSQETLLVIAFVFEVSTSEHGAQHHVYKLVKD

Work on `Cc1ccc2c(c1)c1c3n2CCNC3CCC1` (stereo unspecified) [PIRLINDOLE] yielded an IC50 [1] of 70 µM, an IC50 [2] of 33 µM and an IC50 [3] of 44 µM. The Activity (VSMC [4]) was “Dose-dependent effect”, the inhibition (Rattus norvegicus [5]) was “Active” and the inhibition (VSMC [6]) was “inactive”. For the same compound, the inhibition (Rattus norvegicus [7]) was “Dose-dependent effect”, the IC50 [8] was 24 µM and the inhibition (HeLa [9]) was “inactive”. For the same compound, the inhibition (Rattus norvegicus [10]) was “Active”, the Activity (HeLa [11]) was “Non-Toxic” and the inhibition (HeLa [12]) was “inactive”. For the same compound, the Activity (HeLa [13]) was “Active”, the inhibition [14] was “Active” and the inhibition (VSMC [15]) was “inactive”. The inhibition [16] was “Active”.
